According to paper PMC4834983 (Journal of medicinal chemistry, 2015):

Legend:
[1] = system: c-Myc, Bcl-2, Mcl-1 and Bcl-xL expression; test: Immunoblots of Stat3-regulated gene products in U251MG cells; type: cell-based, human; conditions: 5 μM
Procedure, shortened: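 Whole-cell lysates prepared from U251MG cells given 5 μM test compound for 0–24 h, with 0.025% DMSO as control. Immunoblotted for c-Myc, Bcl-2, Bcl-xL, Mcl-1, pStat3 and Stat3, with GAPDH as loading reference.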

pYStat3 = test: Immunoblotting of pStat3 in treated U251MG cells; type: cell-based, human; conditions: 5 μM, glioma cells, immunoblotting
Procedure, shortened: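 Whole-cell lysates from U251MG cells given test compound at 5 μM for 0–24 h, or at 0–5 μM for 2 h. Immunoblotted for pY705Stat3 and total Stat3, with GAPDH as loading reference.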

Stat1:Stat1 = biological target: T1, Stat1:Stat1 (Mus musculus, UniProt P42225); test: Cell-free EMSA, EGF-stimulated NIH3T3/hEGFR nuclear extracts; type: biochemical; conditions: 5 μM, 30 min pre-incubation
T1 sequence (P42225 2-749 limits assumed): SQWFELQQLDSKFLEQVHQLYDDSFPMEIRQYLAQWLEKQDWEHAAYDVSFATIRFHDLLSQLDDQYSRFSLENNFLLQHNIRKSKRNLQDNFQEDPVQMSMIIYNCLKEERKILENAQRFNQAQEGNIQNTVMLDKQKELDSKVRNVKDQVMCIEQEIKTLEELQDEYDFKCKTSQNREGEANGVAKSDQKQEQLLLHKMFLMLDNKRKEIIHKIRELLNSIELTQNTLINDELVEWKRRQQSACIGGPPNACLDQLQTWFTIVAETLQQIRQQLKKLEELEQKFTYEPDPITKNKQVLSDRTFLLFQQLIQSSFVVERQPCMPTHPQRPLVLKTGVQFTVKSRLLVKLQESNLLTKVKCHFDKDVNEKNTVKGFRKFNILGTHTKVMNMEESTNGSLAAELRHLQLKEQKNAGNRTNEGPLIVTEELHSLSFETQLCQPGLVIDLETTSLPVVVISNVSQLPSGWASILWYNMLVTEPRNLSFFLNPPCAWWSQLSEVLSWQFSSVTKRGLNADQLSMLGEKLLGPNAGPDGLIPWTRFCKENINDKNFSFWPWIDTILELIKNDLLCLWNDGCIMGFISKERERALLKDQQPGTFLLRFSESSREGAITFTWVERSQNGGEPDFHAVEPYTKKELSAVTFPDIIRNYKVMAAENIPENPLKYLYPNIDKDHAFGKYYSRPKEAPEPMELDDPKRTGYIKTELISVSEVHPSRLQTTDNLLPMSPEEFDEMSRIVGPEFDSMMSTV
Procedure, shortened: (§1)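 Nuclear extracts from EGF-stimulated NIH3T3/hEGFR fibroblasts, containing active Stat1, Stat3 and Stat5, preincubated with 5 μM test compound for 30 min at room temperature. Then incubated 30 min with 32P-labelled probe before EMSA: hSIE (Stat1/Stat3 binding) or MGFe (bovine β-casein element; Stat1/Stat5 binding). STAT:DNA bands quantified as percent of control.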

[2] = Body weights and signs of toxicity in tumor-bearing mice; type: in vivo; conditions: 2 mg/kg, oral gavage, 33 days
G10 cells = test: Growth of glioma patient-derived xenograft cells in vitro; type: cell-based; conditions: Homo sapiens, read-out: inhibitory activity against growth of G10 cells
[3] = system: protein tyrosine phosphatase (PTP)1B; test: Immunoblotting, U251MG glioma cells; type: cell-based, human; conditions: 5 μM
Procedure, shortened: (§2)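 U251MG cells given 5 μM test compound for 0–24 h. Whole-cell lysates of equal total protein immunoblotted for pErk1/2, Erk1/2, pS-Akt, Akt, pJAK2, JAK2, SOCS3 and PTP1B, with β-actin or GAPDH as loading reference.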

U251MG cells [4] = test: BrdU incorporation assay; type: cell-based, human; conditions: 5 μM, at 24 h
Procedure, shortened: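 U251MG cells on glass coverslips exposed to DMSO or 5 μM test compound for 3–24 h. BrdU (10 micromolar) added for the final 2 h. Fixed in 4% paraformaldehyde for 10 min, stained with anti-BrdU antibody and counterstained with DAPI. Imaged by fluorescence microscopy, and cells counted.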

pStat3 [5] = test: Immunoblots of tumor tissue lysates from treated mice; type: in vivo, mouse; conditions: four-to-five cases out of six
Procedure, shortened: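 After oral dosing, lysates of residual subcutaneous U251MG tumour tissue from treated and 1% DMSO vehicle mice. Immunoblotted for pStat3 and Stat3, with GAPDH as loading reference.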

G12 cells = test: Growth of glioma patient-derived xenograft cells in vitro; type: cell-based; conditions: Homo sapiens, read-out: inhibitory activity against G12 cell growth
pStat1 = test: Immunoblotting, EGF-stimulated NIH3T3/hEGFR fibroblasts; type: cell-based, mouse; conditions: 5 μM pre-treatment
Procedure, shortened: (§3)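 NIH3T3/hEGFR fibroblasts pretreated with or without 5 μM test compound for 3 h, then stimulated with 1 μg/ml EGF for 12 min. Whole-cell lysates, equal total protein, immunoblotted for pStat1/Stat1, pStat5/Stat5 and pErk1/2/Erk1/2.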

pStat5 = test: as above; type: cell-based, mouse; conditions: 5 μM pre-treatment
Procedure, shortened: as §3

pJAK2 = test: Immunoblotting, U251MG glioma cells; type: cell-based, human; conditions: 5 μM
Procedure, shortened: as §2

[6] = system: U251MG subcutaneous tumor xenografts; test: Subcutaneous glioma xenograft tumor growth; type: in vivo, mouse; conditions: 2 mg/kg, oral gavage, 33 days
Procedure, shortened: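 Female athymic nude mice, 4 weeks old, injected subcutaneously in the left flank with 7.3 ×10^6 U251MG cells in PBS/matrigel. At 20 days (tumours 170–250 mm3), mice grouped by matched mean tumour size. Dosed 2 mg/kg by oral gavage in 1% DMSO vehicle, three times weekly, for 33 days. Caliper volumes (V = 0.52 × a2 × b) and body weights recorded; paired t test against vehicle.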

[7] = system: suppressors of cytokine signaling (SOCS)3; test: Immunoblotting, U251MG glioma cells; type: cell-based, human; conditions: 5 μM
Procedure, shortened: as §2

U251MG cells [8] = test: Scratch assay for migration; type: cell-based, human; conditions: 5 μM, 19-h treatment
Procedure, shortened: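 Sub-confluent U251MG monolayers wounded with pipette tips and treated once with test compound (0–5 μM) or DMSO vehicle. Cells allowed to migrate into the denuded area over 19 h, then imaged by microscopy at 10×.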

U251MG cells [9] = test: Immunofluorescence staining/confocal microscopy of mitosis; type: cell-based, human; conditions: 15 h treatment
Procedure, shortened: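 U251MG cells on coverslips synchronised by double thymidine block (2 mM) and released for 9 h. Then given DMSO, 100 nM paclitaxel or 8 μM test compound for 15 h. Fixed in 4% paraformaldehyde, permeabilised with 0.1% digitonin and blocked in 0.2% BSA. Stained with anti-β-tubulin (1:350) and anti-MAP1B (1:300) for 1 h at room temperature, then fluorescent secondaries and DAPI; confocal imaging.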

G22 cells [10] = test: 3D spheroid assay; type: cell-based, human; conditions: 5 μM, treated once
pS-Akt = test: Immunoblotting, U251MG glioma cells; type: cell-based, human; conditions: 5 μM
Procedure, shortened: as §2

G22 cells [11] = test: Growth of glioma patient-derived xenograft cells in vitro; type: cell-based; conditions: Homo sapiens, read-out: inhibitory activity against growth of G22 cells
Stat3:Stat3 = Stat3:Stat3 (Mus musculus, UniProt P42227); test: Cell-free EMSA, nuclear extracts pre-incubated with compound, hSIE probe; type: biochemical; conditions: 5 μM, 30 min pre-incubation, NIH3T3/v-Src nuclear extracts
Sequence of Stat3:Stat3 (P42227 2-770 limits assumed): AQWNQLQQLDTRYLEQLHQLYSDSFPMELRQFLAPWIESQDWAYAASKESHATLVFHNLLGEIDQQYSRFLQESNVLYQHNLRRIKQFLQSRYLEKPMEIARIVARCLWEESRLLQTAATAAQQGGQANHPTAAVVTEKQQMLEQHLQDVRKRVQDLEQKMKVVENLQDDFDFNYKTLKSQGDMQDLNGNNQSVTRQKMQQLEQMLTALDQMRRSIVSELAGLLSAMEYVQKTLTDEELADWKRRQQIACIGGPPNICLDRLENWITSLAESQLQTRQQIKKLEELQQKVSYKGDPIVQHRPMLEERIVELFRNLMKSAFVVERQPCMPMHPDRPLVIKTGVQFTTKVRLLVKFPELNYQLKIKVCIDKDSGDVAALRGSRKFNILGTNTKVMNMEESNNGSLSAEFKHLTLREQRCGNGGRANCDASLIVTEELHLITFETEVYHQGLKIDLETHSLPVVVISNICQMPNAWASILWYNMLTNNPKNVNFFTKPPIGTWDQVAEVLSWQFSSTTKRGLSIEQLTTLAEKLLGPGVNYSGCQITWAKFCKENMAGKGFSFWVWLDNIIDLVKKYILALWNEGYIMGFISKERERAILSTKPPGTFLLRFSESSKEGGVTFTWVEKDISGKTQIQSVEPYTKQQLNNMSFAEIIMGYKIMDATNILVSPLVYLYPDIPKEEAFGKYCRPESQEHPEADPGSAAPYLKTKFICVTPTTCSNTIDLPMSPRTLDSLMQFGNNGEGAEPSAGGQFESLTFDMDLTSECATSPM

NIH3T3 cells = test: Colony survival assay; type: cell-based, mouse; conditions: 2.5 μM or less
Procedure, shortened: (§4)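 Cells seeded as single cells at 250 per well and treated once the next day with test compound (0–5 μM) for 72 h. Grown until large colonies were visible: 1 week for NIH3T3, 2 weeks for U251MG. Colonies stained with crystal violet for 4 h and counted.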

Stat5:Stat5 = test: Cell-free EMSA, EGF-stimulated NIH3T3/hEGFR nuclear extracts, MGFe probe; type: biochemical, mouse; conditions: 5 μM, 30 min pre-incubation
Procedure, shortened: as §1

U251MG cells [12] = test: Colony survival assay; type: cell-based, human; conditions: 1 μM, treated once
Procedure, shortened: as §4

Stat3 = Stat3 DNA-binding activity/EMSA of nuclear extracts from treated glioma cells; type: cell-based, human; conditions: 5 μM, glioma cells, EMSA
pErk1/2MAPK [13] = test: Immunoblotting, EGF-stimulated NIH3T3/hEGFR fibroblasts; type: cell-based, mouse; conditions: 5 μM pre-treatment
Procedure, shortened: as §3

pErk1/2MAPK [14] = test: Immunoblotting, U251MG glioma cells; type: cell-based, human; conditions: 5 μM
Procedure, shortened: as §2

pStat3 [15] = test: Immunoblotting of pStat3 in patient-derived xenograft cells; type: cell-based, human; conditions: 5 μM, 3 h
Procedure, shortened: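 Glioma patient-derived xenograft G22 cells (DMEM, 5–10% heat-inactivated FBS) given 5 μM test compound for 0–24 h. Whole-cell lysates immunoblotted for pStat3 and Stat3, with GAPDH as loading reference.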

Q: For `C/C=C(\C)C(=O)O[C@H]1C[C@@H](C)[C@]2(O)CC[C@](C)(/C=C3/OC(=O)C(COC(C)=O)=C31)O2` [Compound 6], which “c-Myc, Bcl-2, Mcl-1 and Bcl-xL expression” value [1] is on record?
A: down regulated

Q: What about the “effect on pStat3 in treated tumor cells” value (pYStat3) of the same molecule?
A: strongly inhibited

Q: What about the “effect on Stat1:Stat1 activity, cell-free EMSA” value (Stat1:Stat1) of the same molecule?
A: weak effects

Q: And the “body weights or obvious signs of toxicity” value [2]?
A: No significant changes

Q: And the inhibition at 5 µM (G10 cells)?
A: 45 to 60%

Q: What about the “effect on PTP1B levels” value [3] of the same molecule?
A: no effects

Q: What about the “cell proliferation measured by BrdU incorporation” value (U251MG cells [4]) of the same molecule?
A: significantly impaired

Q: And the “pStat3 and Stat3 levels in residual tumor tissues” value (pStat3 [5])?
A: lower

Q: And the inhibition at 5 µM (G12 cells)?
A: 25 to 35%

Q: And the “effect on EGF-stimulated pStat1 levels” value (pStat1)?
A: no effect

Q: What about the “effect on EGF-stimulated pStat5 levels” value (pStat5) of the same molecule?
A: no effect

Q: And the “effect on pJAK2” value (pJAK2)?
A: apparent moderate increase

Q: And the “growth of subcutaneous U251MG xenografts” value [6]?
A: inhibited growth

Q: What about the “effect on SOCS3 levels” value [7] of the same molecule?
A: no effects

Q: And the “migration into the denuded area” value (U251MG cells [8])?
A: slowed migration

Q: What about the “chromatid structures and sister-chromatids segregation (mitosis)” value (U251MG cells [9]) of the same molecule?
A: caused defects

Q: And the 3D spheroid growth (G22 cells [10])?
A: decreased 3D spheroid growth

Q: What about the “effect on pS-Akt levels” value (pS-Akt) of the same molecule?
A: no effects

Q: And the inhibition at 5 µM (G22 cells [11])?
A: 45 to 60%

Q: What about the “Stat3:Stat3/DNA-binding activity (complexation), cell-free EMSA” value (Stat3:Stat3) of the same molecule?
A: diminished

Q: What about the “effects on NIH3T3 colony numbers” value (NIH3T3 cells) of the same molecule?
A: moderate or none

Q: And the “effect on Stat5:Stat5 activity, cell-free EMSA” value (Stat5:Stat5)?
A: weak effects

Q: And the U251MG colony formation (U251MG cells [12])?
A: completely inhibited

Q: And the “effect on Stat3 DNA-binding activity in treated tumor cells” value (Stat3)?
A: strongly inhibited

Q: What about the “effect on EGF-stimulated pErk1/2MAPK levels” value (pErk1/2MAPK [13]) of the same molecule?
A: no effect

Q: And the “effect on pErk1/2MAPK levels” value (pErk1/2MAPK [14])?
A: no effects

Q: What about the “effect on Phospho-Stat3 in G22 cells” value (pStat3 [15]) of the same molecule?
A: strongly inhibited
